Test results taken from ChEMBL document CHEMBL4689842, “EUbOPEN Chemogenomics Library wave 1” (2021).

System: HEK-293T
Assay: Multiplex assay against HEK293T;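 as to Population Tubulin-Different-Phenotype (%): share of the cells with healthy nuclei that show this phenotype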
Type: toxicity, cell-based
Conditions: human
How it was run: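 Imaging took place on a CQ1 microscope at 37°C and 5% CO2 once compound had been added to live cells stained at seeding with Hoechst33342, BioTracker Green Microtubule Cytoskeleton Dye, MitoTracker Red and Annexin V Alexa Fluor 680. CellPathfinder machine-learning gating classed cells as Hoechst high-intensity objects or normal cells, classed normal cells as having healthy, pyknosed or fragmented nuclei, and classed pyknosed cells as mitotic or apoptotic. Tubulin, mitochondrial-mass and membrane-permeability phenotypes are per cents of the healthy-nucleus cells.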

[1] = 12 h, 1 µM, compound concentration 1 uM, replicate 1
[2] = 12 h, 1 µM, compound concentration 1 uM, replicate 2
[3] = 12 h, 10 µM, compound concentration 10 uM, replicate 1
[4] = 12 h, 10 µM, compound concentration 10 uM, replicate 2
[5] = 24 h, 1 µM, compound concentration 1 uM, replicate 1
[6] = 24 h, 1 µM, compound concentration 1 uM, replicate 2
[7] = 24 h, 10 µM, compound concentration 10 uM, replicate 1
[8] = 24 h, 10 µM, compound concentration 10 uM, replicate 2
[9] = 48 h, 1 µM, compound concentration 1 uM, replicate 1
[10] = 48 h, 1 µM, compound concentration 1 uM, replicate 2
[11] = 48 h, 10 µM, compound concentration 10 uM, replicate 1
[12] = 48 h, 10 µM, compound concentration 10 uM, replicate 2

Cc1cccc(CN2CCN(C(c3ccccc3)c3ccc(Cl)cc3)CC2)c1.Cl.Cl (configuration not stated)
Population Apoptotic (%) [1]: 52% | Population Fragmented Nuclei (%) [1]: 13% | Population Healthy Nuclei (%) [1]: 25% | Population Hoechst High Intensity Objects (%) [1]: 19% | Population Membrane Permeable-Phenotype (%) [1]: 0% | Population Mitochondria Different-Phenotype (%) [1]: 73% | Population Mitotic Cells (%) [1]: 47% | Population Normal (%) [1]: 80% | Population Pyknosed Nuclei (%) [1]: 60% | Population Tubulin-Different-Phenotype (%) [1]: 39% | Total Cell Count [1]: 198 | Population Apoptotic (%) [2]: 9% | Population Fragmented Nuclei (%) [2]: 6% | Population Healthy Nuclei (%) [2]: 48% | Population Hoechst High Intensity Objects (%) [2]: 3% | Population Membrane Permeable-Phenotype (%) [2]: 10% | Population Mitochondria Different-Phenotype (%) [2]: 25% | Population Mitotic Cells (%) [2]: 90% | Population Normal (%) [2]: 96% | Population Pyknosed Nuclei (%) [2]: 44% | Population Tubulin-Different-Phenotype (%) [2]: 18% | Total Cell Count [2]: 170 | Population Apoptotic (%) [3]: 69% | Population Fragmented Nuclei (%) [3]: 10% | Population Healthy Nuclei (%) [3]: 40% | Population Hoechst High Intensity Objects (%) [3]: 16% | Population Membrane Permeable-Phenotype (%) [3]: 3% | Population Mitochondria Different-Phenotype (%) [3]: 96% | Population Mitotic Cells (%) [3]: 30% | Population Normal (%) [3]: 83% | Population Pyknosed Nuclei (%) [3]: 49% | Population Tubulin-Different-Phenotype (%) [3]: 85% | Total Cell Count [3]: 255 | Population Apoptotic (%) [4]: 42% | Population Fragmented Nuclei (%) [4]: 8% | Population Healthy Nuclei (%) [4]: 38% | Population Hoechst High Intensity Objects (%) [4]: 3% | Population Membrane Permeable-Phenotype (%) [4]: 6% | Population Mitochondria Different-Phenotype (%) [4]: 73% | Population Mitotic Cells (%) [4]: 57% | Population Normal (%) [4]: 96% | Population Pyknosed Nuclei (%) [4]: 53% | Population Tubulin-Different-Phenotype (%) [4]: 69% | Total Cell Count [4]: 206 | Population Apoptotic (%) [5]: 51% | Population Fragmented Nuclei (%) [5]: 11% | Population Healthy Nuclei (%) [5]: 33% | Population Hoechst High Intensity Objects (%) [5]: 17% | Population Membrane Permeable-Phenotype (%) [5]: 1% | Population Mitochondria Different-Phenotype (%) [5]: 73% | Population Mitotic Cells (%) [5]: 48% | Population Normal (%) [5]: 82% | Population Pyknosed Nuclei (%) [5]: 55% | Population Tubulin-Different-Phenotype (%) [5]: 43% | Total Cell Count [5]: 204 | Population Apoptotic (%) [6]: 10% | Population Fragmented Nuclei (%) [6]: 6% | Population Healthy Nuclei (%) [6]: 66% | Population Hoechst High Intensity Objects (%) [6]: 4% | Population Membrane Permeable-Phenotype (%) [6]: 7% | Population Mitochondria Different-Phenotype (%) [6]: 26% | Population Mitotic Cells (%) [6]: 89% | Population Normal (%) [6]: 95% | Population Pyknosed Nuclei (%) [6]: 26% | Population Tubulin-Different-Phenotype (%) [6]: 33% | Total Cell Count [6]: 221 | Population Apoptotic (%) [7]: 75% | Population Fragmented Nuclei (%) [7]: 11% | Population Healthy Nuclei (%) [7]: 41% | Population Hoechst High Intensity Objects (%) [7]: 15% | Population Membrane Permeable-Phenotype (%) [7]: 0% | Population Mitochondria Different-Phenotype (%) [7]: 96% | Population Mitotic Cells (%) [7]: 24% | Population Normal (%) [7]: 84% | Population Pyknosed Nuclei (%) [7]: 46% | Population Tubulin-Different-Phenotype (%) [7]: 87% | Total Cell Count [7]: 274 | Population Apoptotic (%) [8]: 59% | Population Fragmented Nuclei (%) [8]: 6% | Population Healthy Nuclei (%) [8]: 56% | Population Hoechst High Intensity Objects (%) [8]: 3% | Population Membrane Permeable-Phenotype (%) [8]: 6% | Population Mitochondria Different-Phenotype (%) [8]: 87% | Population Mitotic Cells (%) [8]: 40% | Population Normal (%) [8]: 96% | Population Pyknosed Nuclei (%) [8]: 37% | Population Tubulin-Different-Phenotype (%) [8]: 81% | Total Cell Count [8]: 246 | Population Apoptotic (%) [9]: 49% | Population Fragmented Nuclei (%) [9]: 18% | Population Healthy Nuclei (%) [9]: 34% | Population Hoechst High Intensity Objects (%) [9]: 17% | Population Membrane Permeable-Phenotype (%) [9]: 2% | Population Mitochondria Different-Phenotype (%) [9]: 47% | Population Mitotic Cells (%) [9]: 50% | Population Normal (%) [9]: 82% | Population Pyknosed Nuclei (%) [9]: 47% | Population Tubulin-Different-Phenotype (%) [9]: 34% | Total Cell Count [9]: 244 | Population Apoptotic (%) [10]: 15% | Population Fragmented Nuclei (%) [10]: 10% | Population Healthy Nuclei (%) [10]: 75% | Population Hoechst High Intensity Objects (%) [10]: 4% | Population Membrane Permeable-Phenotype (%) [10]: 5% | Population Mitochondria Different-Phenotype (%) [10]: 7% | Population Mitotic Cells (%) [10]: 84% | Population Normal (%) [10]: 95% | Population Pyknosed Nuclei (%) [10]: 13% | Population Tubulin-Different-Phenotype (%) [10]: 20% | Total Cell Count [10]: 397 | Population Apoptotic (%) [11]: 61% | Population Fragmented Nuclei (%) [11]: 13% | Population Healthy Nuclei (%) [11]: 55% | Population Hoechst High Intensity Objects (%) [11]: 12% | Population Membrane Permeable-Phenotype (%) [11]: 2% | Population Mitochondria Different-Phenotype (%) [11]: 89% | Population Mitotic Cells (%) [11]: 38% | Population Normal (%) [11]: 87% | Population Pyknosed Nuclei (%) [11]: 31% | Population Tubulin-Different-Phenotype (%) [11]: 83% | Total Cell Count [11]: 309 | Population Apoptotic (%) [12]: 44% | Population Fragmented Nuclei (%) [12]: 7% | Population Healthy Nuclei (%) [12]: 68% | Population Hoechst High Intensity Objects (%) [12]: 4% | Population Membrane Permeable-Phenotype (%) [12]: 4% | Population Mitochondria Different-Phenotype (%) [12]: 67% | Population Mitotic Cells (%) [12]: 55% | Population Normal (%) [12]: 95% | Population Pyknosed Nuclei (%) [12]: 24% | Population Tubulin-Different-Phenotype (%) [12]: 71% | Total Cell Count [12]: 355
